Results on 13 molecules are retold here after PMC7613447 (Bioorganic & medicinal chemistry, 2022).

One test has as its target PP1 (Homo sapiens, UniProt P62136). Put plainly: ALPHA assay, competition with Biotin-PDP2 for the RVxF binding site of His-PP1. In outline: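 Competition binding with 200 nM His-PP1 and 67 nM biotin-PDP2 in 50 mM Tris-Cl pH 7.5, 150 mM NaCl, 0.05% Tween 20, 1 mM MnCl₂, 0.1% BSA. Serial dilutions of test compound were added for 60 min at rt. Streptavidin-donor and anti-His-acceptor beads (5 μg/ml final) were then added for 90 min at rt in the dark. Excitation was 680 nm, emission 570 nm. The non-specific control used 22 nM GST(His-biotin).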

A further test concerns the target PP1 and Inhibitor 2 (Homo sapiens, UniProt P62136). Nature of the test: Disruption of the interaction between PP1 and Inhibitor 2. The format is biochemical. The note with it: for EC50 of the disruption of the interaction between PP1 and Inhibitor 2: starting at 50% inhibition of PP1 with I2, DiFMUP as substrate; for activity in disrupting PP1:I2 (in words): in vitro, Table 1 conditions; for PP1 activity reached (efficacy): maximum of dose-response, around 50% starting inhibition (Supp. Fig. 2E, F).

The next test has as its system HeLa cells. Put plainly: Calcium release assay, Fluo-4 imaging in intact HeLa cells. Type of test: cell-based. As to conditions: Fluo-4, Ca^2+-containing imaging buffer. In a few lines: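 HeLa Kyoto cells were grown in low-glucose DMEM with 10% FBS, penicillin/streptomycin and L-glutamine at 37 °C, 5% CO₂, then seeded in chamber slides the day before imaging (~80% confluent). Cells were loaded with 0.5 μM Fluo-4 in HEPES pH 7.4 imaging buffer containing 1.2 mM CaCl₂ for 30 min at rt, then washed. Confocal imaging used ex 488/em 516 nm: 2 min baseline, then 30 min after compound addition. Buffer and a PP1-disrupting peptide served as controls. Responding cells were counted.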

Another test has as its system PP1 by I2. The note with it: starting inhibition of PP1 by I2 of 50%; cited from earlier work.

Where a SMILES comes first, the peptide text is derived from it. [ ]: non-standard residue; d: D form. 1Nal = N[C@@H](Cc1cccc2ccccc12)C(=O)O; 2Nal = N[C@@H](Cc1ccc2ccccc2c1)C(=O)O

PP1 and Inhibitor 2, sequence (P62136 whole entry): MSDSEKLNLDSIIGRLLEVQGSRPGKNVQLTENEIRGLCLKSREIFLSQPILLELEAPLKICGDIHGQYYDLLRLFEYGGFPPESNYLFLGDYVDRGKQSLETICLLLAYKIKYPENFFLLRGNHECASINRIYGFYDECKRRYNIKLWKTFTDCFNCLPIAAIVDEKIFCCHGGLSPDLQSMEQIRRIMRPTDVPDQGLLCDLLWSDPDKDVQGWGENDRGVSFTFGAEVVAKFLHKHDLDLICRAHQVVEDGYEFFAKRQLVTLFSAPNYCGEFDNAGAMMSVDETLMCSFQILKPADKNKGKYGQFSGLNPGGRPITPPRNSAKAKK
PP1, sequence (P62136 whole entry): as above

On PP1, `CC(C)[C@H](NC(=O)[C@@H](N)CCCNC(=N)N)C(=O)N[C@H](C(=O)N[C@@H](Cc1ccccc1)C(=O)O)[C@@H](C)O` [Compound 1, RVTF] (H-RVTF-OH) yielded an IC50 of 124 µM.

As for `CC[C@H](C)[C@H](NC(=O)[C@@H](N)CCCNC(=N)N)C(=O)N[C@H](C(=O)N[C@@H](Cc1ccccc1)C(=O)O)[C@@H](C)O` [Compound 3, RITF] (H-RITF-OH), the “EC50 of the disruption of the interaction between PP1 and Inhibitor 2” value on PP1 and Inhibitor 2 is listed as “Slightly active at 500 μM”.

Regarding `CC(C)C[C@H](NC(=O)[C@@H](N)CCCNC(=N)N)C(=O)N[C@H](C(=O)N[C@@H](Cc1ccccc1)C(=O)O)[C@@H](C)O` [Compound 4, RLTF] (H-RLTF-OH), the “EC50 of the disruption of the interaction between PP1 and Inhibitor 2” value on PP1 and Inhibitor 2 is “Slightly active at 500 μM”.

On to `CC(C)[C@H](NC(=O)[C@@H](N)CCCNC(=N)N)C(=O)NCC(=O)N[C@@H](Cc1ccccc1)C(=O)O` [Compound 6, RVGF] (H-RVGF-OH), for which, on PP1 and Inhibitor 2, the “EC50 of the disruption of the interaction between PP1 and Inhibitor 2” value is given as “Slightly active at 500 μM”.

Turning to `CC(C)[C@H](NC(=O)[C@@H](NC(=O)[C@@H](N)CCCNC(=N)N)C(C)C)C(=O)N[C@@H](Cc1ccccc1)C(=O)O` [Compound 7, RVVF] (H-RVVF-OH), the “EC50 of the disruption of the interaction between PP1 and Inhibitor 2” value on PP1 and Inhibitor 2 is “Slightly active at 500 μM”.

In the case of `CC(C)[C@H](NC(=O)[C@@H](N)CCCNC(=N)N)C(=O)N[C@@H](CCC(=O)O)C(=O)N[C@@H](Cc1ccccc1)C(=O)O` [Compound 13, RVEF] (H-RVEF-OH), the “EC50 of the disruption of the interaction between PP1 and Inhibitor 2” value on PP1 and Inhibitor 2 was “Slightly active at 500 μM”.

Take `CC(C)[C@H](NC(=O)[C@@H](NC(=O)[C@@H](N)Cc1ccccc1)[C@@H](C)O)C(=O)N[C@@H](CCCNC(=N)N)C(=O)O` [Compound 25, FTVR] (H-FTVR-OH): at PP1 and Inhibitor 2, the “activity in disrupting PP1:I2 (in words)” value was “inactive”.

For `CC(C)[C@@H](NC(=O)[C@@H](Cc1c[nH]cn1)NC(=O)[C@H](N)Cc1ccccc1)C(=O)N[C@H](CCCNC(=N)N)C(=O)O` [Compound 27, dFdHdVdR], the “EC50 of the disruption of the interaction between PP1 and Inhibitor 2” value at PP1 and Inhibitor 2 is given as “Slightly active at 500 μM”.

As for `CC(=O)N[C@@H](CCCNC(=N)N)C(=O)N[C@H](C(=O)N[C@H](C(=O)N[C@@H](Cc1ccccc1)C(=O)O)[C@@H](C)O)C(C)C` [Compound 28, Ac-RVTF] (Ac-RVTF-OH), the “activity in disrupting PP1:I2 (in words)” value on PP1 and Inhibitor 2 was “inactive”.

On to `CC(C)[C@H](NC(=O)[C@H](CCCNC(=N)N)NC(=O)[C@@H](N)CCCCN)C(=O)N[C@@H](Cc1c[nH]cn1)C(=O)N[C@@H](Cc1cccc2ccccc12)C(N)=O` [Compound 48, KRVH-(1-NaI)-NH2] (H-KRVH[1Nal]-NH2), for which, on PP1 and Inhibitor 2, the “PP1 activity reached (efficacy)” value is given as “around 80%”.

Turning to `CC(C)[C@H](NC(=O)[C@H](CCCNC(=N)N)NC(=O)[C@@H](N)CCCCN)C(=O)N[C@@H](Cc1c[nH]cn1)C(=O)N[C@@H](Cc1ccc2ccccc2c1)C(N)=O` [Compound 49, KRVH-(2-NaI)-NH2] (H-KRVH[2Nal]-NH2), the “PP1 activity reached (efficacy)” value at PP1 and Inhibitor 2 is “around 80%”.

For the molecule “Ac-KRVHF-NH2 [Compound 34, Ac-KRVHF-NH2]”, the “calcium spiking in living HeLa cells (in words)” value in the test on HeLa cells was “inactive”.

In the case of RKIQFT, the EC50 in the test on PP1 by I2 is 54 µM.
